From publication PMC5801006 (European journal of medicinal chemistry, 2017)
Read-outs that look alike come from different tables or passages of the source.

How the values were obtained:
Panc02 = assay: MTT viability, 48 h; type: cell-based, mouse; conditions: read-out: Activity, EC50 Panc02
KP02 = assay: MTT viability, 48 h; type: cell-based, mouse; conditions: read-out: Activity, EC50 KP02
KCKO = assay: MTT viability, 48 h; type: cell-based, mouse; conditions: read-out: Activity, EC50 KCKO
BxPC3 = assay: MTT viability, 48 h; type: cell-based, human; conditions: read-out: Activity, EC50 BxPC3
AsPC1 = assay: MTT viability, 48 h; type: cell-based, human; conditions: read-out: Activity, EC50 AsPC1
KP02 tumor cells = assay: ROS involvement: MTT viability with antioxidants α-tocopherol or NAC; type: cell-based, mouse; conditions: KP02, 4 μM compound 48 h; for Rescue of cell death by NAC: 100 μM NAC; for Rescue of cell death by α-tocopherol: 100 μM α-tocopherol 1 hour prior
caspase-3 in KP02 cells = assay: Caspase-3 activation; type: cell-based, mouse; conditions: KP02, 25 μM, 5 hours, relative to vehicle
Summary of the method: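 KP02 cells (DMEM/Ham's F-12 1:1, 10% FBS, 37 °C, 5% CO2) seeded at 1 × 10^4/well 24 h before treatment. Exposed to 25 μM test compound for 5 h, with or without α-tocopherol (100 μM) or Z-DEVD-FMK (1 μM). Caspase-Glo reagent with luminogenic caspase substrate added, shaken 30 s, then 90 min at room temperature. Luminescence read relative to DMSO-treated cells. Triplicates; n ≥ 3 independent experiments, mean ± SEM.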

P-gp = P-gp (Homo sapiens, UniProt P08183); assay: Calcein-AM assay in MDCK-MDR1 cells; type: cell-based; conditions: n.a. = not active, mean of n ≥ 3 ± SEM
P-gp, sequence (P08183 whole entry): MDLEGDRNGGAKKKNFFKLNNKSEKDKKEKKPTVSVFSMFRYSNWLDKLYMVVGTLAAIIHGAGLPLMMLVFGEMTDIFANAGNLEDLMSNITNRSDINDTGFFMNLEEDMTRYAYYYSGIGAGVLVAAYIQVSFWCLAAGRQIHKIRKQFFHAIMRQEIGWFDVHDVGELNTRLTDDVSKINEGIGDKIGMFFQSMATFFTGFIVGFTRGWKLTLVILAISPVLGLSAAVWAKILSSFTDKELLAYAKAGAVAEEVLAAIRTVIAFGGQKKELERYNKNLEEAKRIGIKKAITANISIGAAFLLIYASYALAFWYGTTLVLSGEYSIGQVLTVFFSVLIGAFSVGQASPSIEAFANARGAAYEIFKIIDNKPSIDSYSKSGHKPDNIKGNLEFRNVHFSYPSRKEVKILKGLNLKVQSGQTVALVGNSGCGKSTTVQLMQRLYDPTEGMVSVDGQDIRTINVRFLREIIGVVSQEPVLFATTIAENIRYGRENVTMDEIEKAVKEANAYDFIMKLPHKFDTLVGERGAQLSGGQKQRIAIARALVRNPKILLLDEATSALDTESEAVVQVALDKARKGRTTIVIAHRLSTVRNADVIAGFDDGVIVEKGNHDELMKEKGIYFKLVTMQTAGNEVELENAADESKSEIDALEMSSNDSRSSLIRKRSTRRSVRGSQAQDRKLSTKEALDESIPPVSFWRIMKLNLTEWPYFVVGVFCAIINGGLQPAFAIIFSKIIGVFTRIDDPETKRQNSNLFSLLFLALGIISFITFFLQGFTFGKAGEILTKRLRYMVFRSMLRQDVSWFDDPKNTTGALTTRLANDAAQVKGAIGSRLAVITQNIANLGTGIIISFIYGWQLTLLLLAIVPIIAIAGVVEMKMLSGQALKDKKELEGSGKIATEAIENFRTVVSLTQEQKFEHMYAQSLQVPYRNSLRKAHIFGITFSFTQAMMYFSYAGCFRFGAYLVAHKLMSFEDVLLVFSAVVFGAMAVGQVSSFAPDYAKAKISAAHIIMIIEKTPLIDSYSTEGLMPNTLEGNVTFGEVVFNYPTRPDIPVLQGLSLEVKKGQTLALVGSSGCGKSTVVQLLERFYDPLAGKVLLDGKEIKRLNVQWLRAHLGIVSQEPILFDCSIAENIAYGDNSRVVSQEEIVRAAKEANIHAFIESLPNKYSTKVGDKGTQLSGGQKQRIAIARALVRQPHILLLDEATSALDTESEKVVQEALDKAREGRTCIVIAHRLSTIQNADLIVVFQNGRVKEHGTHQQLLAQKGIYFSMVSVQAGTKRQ

MIAPaCa-2 = assay: MTT viability, 48 h; type: cell-based, human; conditions: read-out: Activity, EC50 MIAPaCa-2, 48 hr treatment
Panc-1 = assay: MTT viability, 48 h; type: cell-based, human; conditions: read-out: Activity, EC50 Panc-1
KP02 tumors = assay: In vivo tumor growth, subcutaneous KP02 tumors in C57BL/6 mice
[1] = type: in vivo; conditions: for PCV: 7 at 750nmol/100μL, 1 and 2 at 1500nmol/100 μL, 2 weeks, n = 3, control 47.5 ± 3; for Necropsy/histology findings (pulmonary metastases, nephropathy) / Mouse weight at necropsy: after 2 weeks daily i.p. treatment; for Mouse weight at necropsy: vehicle 19.5± 0.5; for Treatment-related deaths: 750 nmol/100μL i.p. daily for two weeks
σ1 receptor = σ1 receptor (Homo sapiens, UniProt Q99720); assay: σ1 binding by flow cytometry in MCF7σ1 cells; conditions: displacement of σ1 fluorescent compound, 0.1 nmol/L-10 μM
σ1 receptor, sequence (Q99720 whole entry): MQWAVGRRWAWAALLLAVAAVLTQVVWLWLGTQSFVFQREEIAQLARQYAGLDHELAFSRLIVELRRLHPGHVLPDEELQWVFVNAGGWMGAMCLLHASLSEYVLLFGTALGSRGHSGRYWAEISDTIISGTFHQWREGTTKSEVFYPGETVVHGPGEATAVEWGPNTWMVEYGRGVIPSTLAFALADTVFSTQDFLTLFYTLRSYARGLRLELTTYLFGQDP
Summary of the method: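 MCF7 cells engineered for σ1 (DMEM, 10% FBS) incubated with test compound at 0.1, 1, 10, 100 nmol/L, 1 and 10 μM. Then 100 nmol/L σ1 fluorescent probe added for 75 min at 37 °C, with F390 (10 μM) co-incubated to mask σ2. Cells washed twice with PBS, detached (10 min, 37 °C), pelleted and resuspended in PBS. Fluorescence read by flow cytometry through a 530 nm band-pass filter, 50,000 events per sample.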

[2] = system: pancreatic cancer cell lines; assay: MTT viability, summary over the panel of pancreatic cancer cell lines; conditions: 48 h, read-out: Cytotoxic EC50 values in most of the cell lines studied
[3] = system: mitochondrial superoxide in KP02 cells; assay: Mitochondrial superoxide detection; type: cell-based, mouse; conditions: KP02, 50 μM, 2 hours, MitoSOX Red
Summary of the method: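 KP02 cells seeded in 12-well plates 24 h ahead, then exposed to 50 μM test compound for 2 h at 37 °C, with or without α-tocopherol. Stained with MitoSOX Red (5 μM); after 2 h, washed with PBS, harvested with trypsin/EDTA and washed again. Oxidised dye (emission ~580 nm) read by flow cytometry in FL3 as mean fluorescence intensity. Triplicates.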

[4] = system: pancreatic cancer cell lines
[5] = 750 nmol/100μL vehicle i.p. daily for two weeks, vehicle mean 596 mm^3
[6] = 1500 nmol/100μL vehicle i.p. daily for two weeks, vehicle mean 592 mm^3

## COc1cc2c(cc1OC)C(=O)N(CCCCN1C(=O)/C(=N\NC(=S)N(C)C)c3ccccc31)CC2 [Compound 9, (Z)-2-(1-(4-(6,7-Dimethoxy-1-oxo-3,4-dihydroisoquinolin-2(1H)-yl)butyl)-2-oxoindolin-3-ylidene)-N,N-dimethylhydrazinecarbothioamide]
Panc02; Mus musculus, Panc02, 48 h
  EC50: 2.18 ± 0.3 µM
KP02; Mus musculus, 48 h
  EC50: 5.62 ± 1.1 µM
KCKO; Mus musculus, 48 h
  EC50: 4.51 ± 0.8 µM
BxPC3; Homo sapiens, BXPC-3, 48 h
  EC50: 5.93 ± 0.7 µM
AsPC1; Homo sapiens, ASPC1, 48 h
  EC50: 5.74 ± 0.5 µM
KP02 tumor cells
  Rescue of cell death by NAC: even higher levels of cell death
  Rescue of cell death by α-tocopherol: rescued the pancreatic cancer cells
caspase-3 in KP02 cells
  Increase of caspase-3 activity: did not activate the caspase-3 at all

## CCCCN1CCc2cc(OC)c(OC)cc2C1 [Compound 10, N-Butyl-6,7-dimethoxy-1,2,3,4-tetrahydroisoquinoline]
Panc02; Mus musculus, Panc02, 48 h
  EC50: > 100 µM
KP02; Mus musculus, 48 h
  EC50: > 100 µM
KCKO; Mus musculus, 48 h
  EC50: > 100 µM
BxPC3; Homo sapiens, BXPC-3, 48 h
  EC50: > 100 µM
AsPC1; Homo sapiens, ASPC1, 48 h
  EC50: > 100 µM

## NC(=S)N/N=C1\C(=O)Nc2ccccc21 [Compound 8, (Z)-2-(2-Oxoindolin-3-ylidene)hydrazinecarbothioamide]
P-gp
  P-gp EC50: completely abolished the interaction with the P-gp
Panc02; Mus musculus, Panc02, 48 h
  EC50: > 100 µM
KP02; Mus musculus, 48 h
  EC50: > 100 µM
KCKO; Mus musculus, 48 h
  EC50: > 100 µM
BxPC3; Homo sapiens, BXPC-3, 48 h
  EC50: > 100 µM
AsPC1; Homo sapiens, ASPC1, 48 h
  EC50: > 100 µM

## CN(C)C(=S)N/N=C1\C(=O)Nc2ccccc21 [Compound 7, (Z)-N,N-Dimethyl-2-(2-oxoindolin-3-ylidene)hydrazinecarbothioamide]
P-gp
  P-gp EC50: completely abolished the interaction with the P-gp
Panc02; Mus musculus, Panc02, 48 h
  EC50: 1.21 ± 0.1 µM
KP02; Mus musculus, 48 h
  EC50: 2.83 ± 0.6 µM
KCKO; Mus musculus, 48 h
  EC50: 3.14 ± 0.4 µM
MIAPaCa-2
  EC50: 18.3 ± 2.1 µM
BxPC3; Homo sapiens, BXPC-3, 48 h
  EC50: 2.52 ± 0.5 µM
AsPC1; Homo sapiens, ASPC1, 48 h
  EC50: 2.17 ± 0.3 µM
Panc-1; Homo sapiens, PANC-1, 48 h
  EC50: > 100 µM
KP02 tumor cells
  Rescue of cell death by NAC: even higher levels of cell death
  Rescue of cell death by α-tocopherol: no cells were rescued
caspase-3 in KP02 cells
  Increase of caspase-3 activity: did not activate the caspase-3 at all
KP02 tumors; [5]
  Mean tumor volume after conclusion of treatment: 328 mm^3
[1]
  PCV: 42.65 ± 2.85%
  Necropsy/histology findings (pulmonary metastases, nephropathy): foci of pulmonary metastases of the implanted tumor and a mild chronic progressive nephropathy
  Mouse weight at necropsy: 19.5 ± 0.5 grams
σ1 receptor
  Interaction with the σ1 receptor: ruled out
[2]
  EC50: 1.21 to 3.14 µM

## CCCCN1CCN(C2CCCCC2)CC1 [Compound 11, 1-Butyl-4-cyclohexyl-piperazine]
P-gp
  P-gp EC50: complete loss of interaction with P-gp
Panc02; Mus musculus, Panc02, 48 h
  EC50: > 100 µM
KP02; Mus musculus, 48 h
  EC50: > 100 µM
KCKO; Mus musculus, 48 h
  EC50: > 100 µM
BxPC3; Homo sapiens, BXPC-3, 48 h
  EC50: > 100 µM
AsPC1; Homo sapiens, ASPC1, 48 h
  EC50: > 100 µM

## (Z)-2-(1-(4-(6,7-Dimethoxy-3,4-dihydroisoquinolin-2(1H)-yl)butyl)-2-oxoindolin-3-ylidene)-N,N-dimethylhydrazinecarbothioamide [Compound 1]
Panc02; 48 hr treatment, MTT
  EC50: 1.33 ± 0.2 µM
KP02; 48 hr treatment, MTT
  EC50: 6.92 ± 0.9 µM
KCKO; 48 hr treatment, MTT
  EC50: 6.49 ± 1 µM
MIAPaCa-2
  EC50: 14.6 ± 2.2 µM
BxPC3; 48 hr treatment, MTT
  EC50: 2.34 ± 0.8 µM
AsPC1; 48 hr treatment, MTT
  EC50: 2.01 ± 0.6 µM
Panc-1; 48 hr treatment, MTT
  EC50: 14.6 ± 2.1 µM
KP02 tumor cells
  Rescue of cell death by α-tocopherol: rescued the pancreatic cancer cells
caspase-3 in KP02 cells
  Increase of caspase-3 activity: did not activate the caspase-3 at all
[3]
  Mitochondrial superoxide production, increase of mean fluorescence intensity: 6 fold
KP02 tumors; [5]
  Mean tumor volume after conclusion of treatment: statistically similar to vehicle
KP02 tumors; [6]
  Mean tumor volume after conclusion of treatment: 205 mm^3
[1]
  Treatment-related deaths: without experiencing any treatment-related deaths
  PCV: 45.45 ± 4.15%
  Necropsy/histology findings (pulmonary metastases, nephropathy): not noticed
  Mouse weight at necropsy: 17.5 ± 0.5 grams
σ1 receptor
  Interaction with the σ1 receptor: ruled out
[4]
  EC50: 1.17 to 14.7 µM

## (Z)-2-[1-[4-(4-Cyclohexylpiperazin-1-yl)butyl]-2-oxoindolin-3-ylidene]-N,N-dimethylhydrazinecarbothioamide [Compound 2]
Panc02; 48 hr treatment, MTT
  EC50: 1.17 ± 0.4 µM
KP02; 48 hr treatment, MTT
  EC50: 7.32 ± 0.8 µM
KCKO; 48 hr treatment, MTT
  EC50: 6.18 ± 0.3 µM
MIAPaCa-2
  EC50: 10.8 ± 1.3 µM
BxPC3; 48 hr treatment, MTT
  EC50: 6.15 ± 0.6 µM
AsPC1; 48 hr treatment, MTT
  EC50: 3.86 ± 0.2 µM
Panc-1; 48 hr treatment, MTT
  EC50: 8.73 ± 0.8 µM
KP02 tumor cells
  Rescue of cell death by α-tocopherol: rescued the pancreatic cancer cells
caspase-3 in KP02 cells
  Increase of caspase-3 activity: 6 fold
[3]
  Mitochondrial superoxide production, increase of mean fluorescence intensity: 20 fold
KP02 tumors; [5]
  Mean tumor volume after conclusion of treatment: statistically similar to vehicle
KP02 tumors; [6]
  Mean tumor volume after conclusion of treatment: 196 mm^3
[1]
  Treatment-related deaths: without experiencing any treatment-related deaths
  PCV: 51 ± 3.8%
  Necropsy/histology findings (pulmonary metastases, nephropathy): not noticed
  Mouse weight at necropsy: 19 ± 1 grams
σ1 receptor
  Interaction with the σ1 receptor: ruled out
[4]
  EC50: 1.17 to 14.7 µM
